Lmaj promast = inhibitors of Leishmania major promastigote growth. 200,000 compounds, 9% hits. Leishmania major promastigotes, resazurin fluorescence viability. inhibition, % at 10 µM; in the data active means inhibition above about 50%;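 further: promastigotes grown with compound for 44 hours at 28 °C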
T cruzi repl = T. cruzi replication inhibition; T. cruzi beta-gal in NIH3T3, luminescence, 90 h; inhibition, % (concentration not given with the values); 300,000 compounds, 1.4% hits; AID 1885;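 active means mean inhibition across valid replicates above about 55%, limit read from the data; inconclusive means mean below that limit but half or more replicates reach it; inactive means mean below it, under half of replicates reach it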;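 further: signal also drops with host cell toxicity which is not excluded here; higher percent means less beta-gal luminescence so fewer parasites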
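Test system: β-gal T. cruzi (Tulahuen C4) inside NIH/3T3 cells / Quantity: 5,000 cells/well / Measured by: luminescence from GalScreen with 0.05% NP40, read after 60 min / Medium: DMEM plus 2% FBS / Measure: parasite load inhibition, % / Reagent: Tulahuen C4 trypomastigotes, 5000/well / Schedule: co-culture of at least 90 h after 3 h attachment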
MPTP block = permeability transition pore inhibition; isolated mouse mitochondria, Ca2+ swelling absorbance, 30 min; inhibition, % at 10 µM; 360,000 compounds, 1.4% hits;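 active means inhibition of 50% or more, scaled per plate between neutral and stimulator controls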
Redox H2O2 prof = compounds producing H2O2 with reducing agent – biochemical, NIH compound library profiling, artefact control for MLSCN library redox annotation, primary screen | DTT-dependent redox cycling H2O2, phenol red/HRP absorbance; 100% = 100 µM peroxide control, 0% = buffer | activation, % at 10 µM | 200,000 compounds, 0.03% hits | AID 878;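 active means activation of at least 50% relative to the plate's high and low controls in the primary single-dose screen; inactive means activation below 50%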;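 further: compound incubated with DTT at 0.8 mM final as the reducing agent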
Lipid droplet = hepatic lipid droplet formation modulation; inhibition, % at 6.5 µM; 240,000 compounds, 0.4% hits; AML12 mouse hepatocytes, oleate lipid droplets, BODIPY imaging;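 active means lipid droplet intensity inhibited by at least 50%, with more than 500 cells counted; inconclusive means wells with under 300 cells, treated as cytotoxic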
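Material – mouse AML12 hepatocyte cell line, fixed after treatment · Compound dosing – one dose, 6.5 µM compound · Times – compound with oleate, overnight · Measured by – Image-based BODIPY and DAPI two-channel analysis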
A number is an active result; – = inactive; ? = inconclusive; · = no result given. Shown is part of a subset that was picked to be rich in hits.

SMILES	Lmaj promast	T cruzi repl	MPTP block	Redox H2O2 prof	Lipid droplet
Cc1ccccc1Nc1nc(N)nc(COC(=O)c2ccc(S(=O)(=O)N(C)C)cc2)n1	67	–	–	–	–
COc1ccc(C(C#N)N2N=C(c3ccccc3)CC2c2ccccc2)cc1OC (stereo unspecified)	100	–	–	–	–
Cc1ccc(S(=O)(=O)NN/C(=N/S(=O)(=O)c2ccccc2)c2ccccc2)cc1	–	–	–	–	–
O=C(N/N=C/c1ccc(-c2cccc([N+](=O)[O-])c2)o1)c1ccccc1O	93	–	–	–	–
O=C(Nc1nnc(CSCc2ccc(F)cc2)s1)c1ccc([N+](=O)[O-])cc1	–	–	–	–	–
COc1ccc2c(c1)C(C)=CC(C)(C)N2S(=O)(=O)c1ccc(NC(C)=O)cc1	·	–	–	·	·
O=C(CS(=O)(=O)Cc1ccccc1)NCc1ccccc1Cl	·	–	–	·	–
O=C1N=C2SCCN2/C1=C\c1ccccc1Cl	99.8	–	–	–	·
Cc1cc(C)cc(NC(=O)CCN2CCCC2)c1	–	–	–	–	–
CCN(CC)S(=O)(=O)c1ccc(N2CCOCC2)c(NC(=O)Cc2ccccc2F)c1	71	–	–	–	–
CCOc1ccc(Nc2nc(N3CCCC3)nc(N3CCN(c4ccc(OC)cc4)CC3)n2)cc1	55	61	–	–	–
OCC1CCCCN1CCNCc1cn[nH]c1-c1cccc2ccccc12 (stereo unspecified)	·	–	–	·	–
CCOc1ccc(NC(=S)N2CCN(C/C=C/c3ccccc3)CC2)cc1	89.5	–	–	–	–
CCN(CC)CCN(C(=O)/C=C/c1cccs1)c1nc2ccc(Cl)cc2s1	·	–	–	·	–
COC(=O)[C@@H]1Cc2c([nH]c3ccccc23)C(C)(C)N1C(=O)CCl	·	63	–	·	–
COc1ccc(C(=O)N/N=C/c2cccc3cccnc23)cc1	97	–	–	–	·
N=c1n(CC(=O)c2ccc(Br)cc2)c2ccccc2n1Cc1ccccc1	·	·	–	·	·
Cc1nn(C(C)C(=O)NC(C)CCc2ccccc2)c(=O)c2cc3occc3n12 (stereo unspecified)	·	–	–	·	–
CC(=O)N(C)c1ccc(NC(=O)/C=C/c2ccccc2Cl)cc1	59.9	–	–	–	·
CCOC(=O)c1ccc(NC(=S)NCc2cccnc2)cc1	–	–	–	–	–
O=C(N/N=C/c1ccc([N+](=O)[O-])o1)c1cc(-c2ccncc2)nc2ccccc12	99	–	–	–	·
COc1cc(/C=C2/C(=O)ON=C2c2ccccc2)ccc1O	88	–	–	–	–
CCC(C(=O)NCCc1ccc(C)cc1)n1nc(C)c2c(C)n(-c3ccccc3)nc2c1=O (stereo unspecified)	·	–	–	·	–
CC(Oc1cccc(Cl)c1)C(=O)Nc1nc(-c2ccccn2)cs1 (stereo unspecified)	·	60	–	·	·
Cc1ccc(C(=O)N2C(CC(=O)Nc3ccc(Cl)cc3)C(=O)NC3CCCCC32)cc1 (stereo unspecified)	–	–	–	–	–
SMILES	Lmaj promast	T cruzi repl	MPTP block	Redox H2O2 prof	Lipid droplet
O=C(NCCc1ccc(Cl)cc1)C1CCCN1C(=O)Nc1ccccc1 (stereo unspecified)	·	–	–	·	–
COc1ccccc1CC(=O)Nc1cc(OC)c(NC(=O)c2ccccc2)cc1OC	·	–	–	·	–
CC1CCCC(NC(=O)COC(=O)CSc2ccc3ccccc3c2)C1C (stereo unspecified)	55	–	–	·	–
Nc1c(C(=O)NCc2ccc3c(c2)OCO3)c2nc3ccccc3nc2n1CCCN1CCOCC1	63	–	–	–	·
CN(C)Cc1csc(Nc2ccc(C(F)(F)F)cn2)n1	·	·	–	·	·
COc1cccc(-c2cc(C(=O)NC3CCCCC3)no2)c1	·	–	–	·	–
CS(=O)(=O)N1CCN(c2ccc(NC(=O)c3ccc([N+](=O)[O-])o3)cc2)CC1	95	–	–	–	–
O=C1c2ccccc2C(=O)N1c1ncn[nH]1	·	–	–	·	–
Cc1cccc(N2C(=O)C(Oc3ccc(Cl)cc3Cl)C2C=O)c1C (stereo unspecified)	100.0	·	–	–	–
Cc1ccc(CN2CCN(Cc3ccc(-n4cccn4)cc3)CC2CCO)cc1 (stereo unspecified)	62	–	–	–	–
CN(Cc1ccccn1)C(=O)C1CCC(=O)N(CCc2ccc(Cl)cc2)C1 (stereo unspecified)	·	–	–	·	–
COc1ccc(NC(=O)Nc2ccc3c(c2)CC(=O)N([C@H](C)CO)C[C@@H](C)[C@H](CN(C)C(=O)Nc2ccccc2)O3)cc1	·	·	–	·	·
CCOc1ccc(NC(=O)CSc2ccc(-c3cccnc3)nn2)cc1	·	–	–	·	–
CCOC(=O)c1c(C)oc2c(CN3CCN(C)CC3)c(Br)c(OC)c(O)c12	100.4	–	–	–	·
CN(C)CCn1c(=O)n(Cc2ccco2)c(=O)c2c3c(sc21)CCCCC3	88	55	–	–	·
NC1=NC[C@H](Cc2ccc(O)cc2)N1CCCCC1CCCCC1	·	60.0	–	·	–
CN1CCN(Cc2nc3ccccc3c(=O)n2Cc2nc(-c3cccc([N+](=O)[O-])c3)cs2)CC1	–	·	–	–	–
CCC(=O)Nc1nc2ccccc2n1Cc1ccc(C)cc1	99	–	–	–	·
Fc1c(F)c(-n2nnc3ccccc32)c(F)c(F)c1Cl	·	–	–	·	–
O=C(CSc1ccc2ccccc2c1)Nc1ccc(S(=O)(=O)Nc2nccs2)cc1	54	–	–	–	–
CN(CC(=O)NCc1cccs1)CC(=O)Nc1ccccc1Cl	·	·	–	·	·
COc1cccc2sc(Nc3nc(-c4ccncc4)cs3)nc12	–	76.3	–	–	?
CCOC(=O)Cn1nc(C(F)F)c(Br)c1C	–	–	–	–	–
COc1ccccc1OCC(=O)Nc1oc(-c2ccccc2)c(-c2ccccc2)c1C#N	–	·	–	–	–
O=C(NC(=S)Nc1cccc(NC(=O)c2ccc(Cl)cc2Cl)c1)c1cccs1	–	–	–	–	–
CCOC(=O)c1c(C)sc2c1N(C(=O)CCl)c1cc(Cl)ccc1S2	101	–	–	–	·
Clc1cccc(Cl)c1CSc1nnc([C@@H]2CCCN2)o1	·	–	–	·	·
CCC(=O)N1CCc2cc(S(=O)(=O)NCCCN(CC)Cc3ccccc3)ccc21	55	–	–	–	–

Screens: PubChem, several laboratories
